Measured values: ChEMBL document CHEMBL1777808, “Preparation and pharmacological evaluation of a novel series of 2-(phenylthio)benzo[b]thiophenes as selective MT2 receptor ligands” (Eur J Med Chem, 2011)

Tests used:
[1] = species: Homo sapiens; experiment: Selectivity ratio of Ki for human MT1 receptor to Ki for human MT2 receptor
In short: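 Ki values from competition binding on membranes of stably transfected CHO cells (human MT1 or MT2). Ratio is MT1 Ki over MT2 Ki.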

[2] = target: T1, Melatonin receptor type 1B (Homo sapiens, UniProt P49286); experiment: Displacement of 2-[125I]iodomelatonin from human MT2 receptor expressed in CHO cells; format: cell-based
T1 sequence (P49286 whole entry): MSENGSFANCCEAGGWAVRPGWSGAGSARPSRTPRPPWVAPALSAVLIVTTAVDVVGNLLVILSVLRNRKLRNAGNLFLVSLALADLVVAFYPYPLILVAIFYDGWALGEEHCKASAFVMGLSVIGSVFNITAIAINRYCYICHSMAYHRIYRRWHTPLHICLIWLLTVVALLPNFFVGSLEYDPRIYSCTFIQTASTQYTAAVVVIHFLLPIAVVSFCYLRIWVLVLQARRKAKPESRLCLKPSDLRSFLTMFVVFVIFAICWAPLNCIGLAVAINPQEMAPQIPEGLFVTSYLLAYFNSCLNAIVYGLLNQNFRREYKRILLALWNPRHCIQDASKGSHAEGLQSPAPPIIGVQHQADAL

[3] = target: T2, Melatonin receptor type 1A (Homo sapiens, UniProt P48039); experiment: Displacement of 2-[125I]iodomelatonin from human MT1 receptor expressed in CHO cells; format: cell-based
[4] = target: T2, Melatonin receptor type 1A; experiment: Agonist activity at human MT1 receptor expressed in CHO cells by [35S]GTPgamma binding assay; format: functional, cell-based
[5] = target: T3, Melatonin receptor type 1B (Homo sapiens) (UniProt P49286); experiment: Agonist activity at human MT2 receptor expressed in CHO cells by [35S]GTPgamma binding assay relative to melatonin; format: functional, cell-based
T3 sequence (whole entry): T1 sequence (P49286 whole entry)

[6] = target: T1, Melatonin receptor type 1B; experiment: Agonist activity at human MT2 receptor expressed in CHO cells by [35S]GTPgamma binding assay; format: functional, cell-based
[7] = target: T2, Melatonin receptor type 1A; experiment: Agonist activity at human MT1 receptor expressed in CHO cells by [35S]GTPgamma binding assay relative to melatonin; format: functional, cell-based
[8] = target: T2, Melatonin receptor type 1A; experiment: Antagonist activity at human MT1 receptor expressed in CHO cells assessed as inhibition of melatonin-induced [35S]GTPgamma binding; format: functional, cell-based
In short: (§1)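 Then 0.2 nM [35S]GTPγS added, 1 h at room temperature in HEPES pH 7.4/NaCl/MgCl2/GDP/saponin buffer. Filtration, three ice-cold washes.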

[9] = target: T3, Melatonin receptor type 1B (Homo sapiens); experiment: Antagonist activity at human MT2 receptor expressed in CHO cells assessed as inhibition of melatonin-induced [35S]GTPgamma binding; format: functional, cell-based; in short: as §1

T2 sequence (P48039 whole entry): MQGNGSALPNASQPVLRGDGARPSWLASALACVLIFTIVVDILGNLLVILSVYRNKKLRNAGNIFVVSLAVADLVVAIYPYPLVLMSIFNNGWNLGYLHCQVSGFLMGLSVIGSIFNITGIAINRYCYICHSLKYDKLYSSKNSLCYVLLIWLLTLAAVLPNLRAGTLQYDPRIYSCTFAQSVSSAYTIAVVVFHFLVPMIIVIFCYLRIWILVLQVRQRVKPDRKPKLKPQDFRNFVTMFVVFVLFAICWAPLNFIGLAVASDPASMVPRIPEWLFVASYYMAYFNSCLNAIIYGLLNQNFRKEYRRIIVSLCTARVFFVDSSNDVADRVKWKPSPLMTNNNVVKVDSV

Structure (SMILES)	Ratio Ki [1]	Ki [2] [nM]	Ki [3] [nM]	EC50 [4] [nM]	Emax [5] [%]	EC50 [6] [nM]	Emax [7] [%]	Imax [8] [%]	Kb [8] [nM]	Imax [9] [%]	Kb [9] [nM]
C=CC(=O)NCCc1c(Sc2ccc(F)cc2)sc2ccc(F)cc12	22	10.7	236	–	–	–	–	–	–	–	–
C=CCC(=O)NCCc1c(Sc2ccc(F)cc2)sc2ccc(F)cc12	220	0.24	52.8	188	52.4	2.15	45	–	–	–	–
O=C(NCCc1c(Sc2ccc(F)cc2)sc2ccc(F)cc12)C1CCC1	4.7	194	915	–	–	–	–	–	–	–	–
CCC(=O)NCCc1c(Sc2ccc(F)cc2)sc2ccc(F)cc12	51.4	4.4	226	> 10000	–	> 10000	–	115	42	92	0.67
CC(=O)NCCc1c(Sc2ccc(F)cc2)sc2ccc(F)cc12	65.5	0.87	57	202	42	0.64	33	–	–	–	–
CC(=O)NCCc1csc2ccc(F)cc12	5	4.87	24.6	23.8	61	0.68	87	–	62.8	–	> 10000
O=C(CBr)NCCc1c(Sc2ccc(F)cc2)sc2ccc(F)cc12	4.2	5.21	22.1	> 10000	47	7.27	–	–	–	–	–
O=C(CCCCl)NCCc1c(Sc2ccc(F)cc2)sc2ccc(F)cc12	115	24.8	2860	–	–	–	–	–	–	–	–
